Calls of active or inactive are those of the source. The calls are words filed in the database; no cut-off is given here.
How the values were obtained:
[1] = tested on: Heterodera zeae; experiment: Nematicidal activity against Heterodera zeae infective stage larvae assessed as nematode mortality at 0.5% under dark conditions measured 5 to 60 min post dose by stereoscopic microscopy; assay type: functional, organism-based
How it was run: (§1)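 H. zeae freshly hatched second-stage juveniles, 100 per plate, three replicates, at 28 ± 2 °C under light or in a dark box. Dilutions are % of a stock: 30 mg/mL for extracts/fractions, 1 mg/mL for pure compounds. Methanol-, DMSO- or water-soluble samples were tested in glass cavity blocks. Petroleum ether-soluble samples were air-dried in the block and covered with agar pieces bearing cultured larvae. Mortality was followed over 5–60 min; each value is the mean of three experiments.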

[2] = tested on: Heterodera zeae; experiment: Nematicidal activity against Heterodera zeae infective stage larvae assessed as nematode mortality at 0.125% under dark conditions measured 5 to 60 min post dose by stereoscopic microscopy; assay type: functional, organism-based; how it was run: as §1
[3] = tested on: Heterodera zeae; experiment: Nematicidal activity against Heterodera zeae infective stage larvae assessed as nematode mortality at 0.25% under light conditions measured 48 hr post dose by stereoscopic microscopy; assay type: functional
How it was run: (§2)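 Freshly hatched H. zeae second-stage juveniles, 100 per Petri plate, three replicates. Samples in MeOH, DMSO or water were tested in glass cavity blocks; petroleum ether samples were dried onto the block and larvae transferred on agar pieces. Percentages are dilutions of 30 mg/mL stocks (extracts/fractions) or 1 mg/mL stocks (pure compounds). Incubated at 28 ± 2 °C in light or dark box; mortality averaged over three replicates.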

[4] = tested on: Heterodera zeae; experiment: Nematicidal activity against Heterodera zeae infective stage larvae assessed as nematode mortality at 0.5% under light conditions measured 48 hr post dose by stereoscopic microscopy; assay type: functional; how it was run: as §2
[5] = tested on: Heterodera zeae; experiment: Nematicidal activity against Heterodera zeae infective stage larvae assessed as nematode mortality at 0.5% under light conditions measured 72 hr post dose by stereoscopic microscopy; assay type: functional; how it was run: as §2
[6] = tested on: Heterodera zeae; experiment: Nematicidal activity against Heterodera zeae infective stage larvae assessed as nematode mortality at 0.25% under dark conditions measured 24 hr post dose by stereoscopic microscopy; assay type: functional; how it was run: as §2
[7] = tested on: Heterodera zeae; experiment: Nematicidal activity against Heterodera zeae infective stage larvae assessed as nematode mortality at 0.25% under dark conditions measured 5 to 60 min post dose by stereoscopic microscopy; assay type: functional, organism-based; how it was run: as §1
[8] = tested on: Heterodera zeae; experiment: Nematicidal activity against Heterodera zeae infective stage larvae assessed as nematode mortality at 0.125% under light conditions measured 48 hr post dose by stereoscopic microscopy; assay type: functional; how it was run: as §2
[9] = tested on: Heterodera zeae; experiment: Nematicidal activity against Heterodera zeae infective stage larvae assessed as nematode mortality at 1% under dark conditions measured 24 hr post dose by stereoscopic microscopy; assay type: functional; how it was run: as §2
[10] = tested on: Heterodera zeae; experiment: Nematicidal activity against Heterodera zeae infective stage larvae assessed as nematode mortality at 1% under dark conditions measured 72 hr post dose by stereoscopic microscopy; assay type: functional; how it was run: as §2
[11] = tested on: Heterodera zeae; experiment: Nematicidal activity against Heterodera zeae infective stage larvae assessed as nematode mortality at 1% under light conditions measured 5 to 60 min post dose by stereoscopic microscopy; assay type: functional, organism-based; how it was run: as §1
[12] = tested on: Heterodera zeae; experiment: Nematicidal activity against Heterodera zeae infective stage larvae assessed as nematode mortality at 1% under light conditions measured 48 hr post dose by stereoscopic microscopy; assay type: functional; how it was run: as §2
[13] = tested on: Heterodera zeae; experiment: Nematicidal activity against Heterodera zeae infective stage larvae assessed as nematode mortality at 1% under dark conditions measured 48 hr post dose by stereoscopic microscopy; assay type: functional; how it was run: as §2
[14] = tested on: Heterodera zeae; experiment: Nematicidal activity against Heterodera zeae infective stage larvae assessed as nematode mortality at 0.125% under dark conditions measured 72 hr post dose by stereoscopic microscopy; assay type: functional; how it was run: as §2
[15] = tested on: Heterodera zeae; experiment: Nematicidal activity against Heterodera zeae infective stage larvae assessed as nematode mortality at 1% under dark conditions measured 5 to 60 min post dose by stereoscopic microscopy; assay type: functional, organism-based; how it was run: as §1
[16] = tested on: Heterodera zeae; experiment: Nematicidal activity against Heterodera zeae infective stage larvae assessed as nematode mortality at 0.125% under light conditions measured 72 hr post dose by stereoscopic microscopy; assay type: functional; how it was run: as §2
[17] = tested on: Heterodera zeae; experiment: Nematicidal activity against Heterodera zeae infective stage larvae assessed as nematode mortality at 0.125% under dark conditions measured 24 hr post dose by stereoscopic microscopy; assay type: functional; how it was run: as §2
[18] = tested on: Heterodera zeae; experiment: Nematicidal activity against Heterodera zeae infective stage larvae assessed as nematode mortality at 0.25% under dark conditions measured 48 hr post dose by stereoscopic microscopy; assay type: functional; how it was run: as §2
[19] = tested on: Heterodera zeae; experiment: Nematicidal activity against Heterodera zeae infective stage larvae assessed as nematode mortality at 0.25% under light conditions measured 24 hr post dose by stereoscopic microscopy; assay type: functional; how it was run: as §2
[20] = tested on: Heterodera zeae; experiment: Nematicidal activity against Heterodera zeae infective stage larvae assessed as nematode mortality at 1% under light conditions measured 24 hr post dose by stereoscopic microscopy; assay type: functional; how it was run: as §2
[21] = tested on: Heterodera zeae; experiment: Nematicidal activity against Heterodera zeae infective stage larvae assessed as nematode mortality at 0.5% under light conditions measured 5 to 60 min post dose by stereoscopic microscopy; assay type: functional, organism-based; how it was run: as §1
[22] = tested on: Heterodera zeae; experiment: Nematicidal activity against Heterodera zeae infective stage larvae assessed as nematode mortality at 0.5% under light conditions measured 24 hr post dose by stereoscopic microscopy; assay type: functional; how it was run: as §2
[23] = tested on: Heterodera zeae; experiment: Nematicidal activity against Heterodera zeae infective stage larvae assessed as nematode mortality at 0.125% under dark conditions measured 48 hr post dose by stereoscopic microscopy; assay type: functional; how it was run: as §2
[24] = tested on: Heterodera zeae; experiment: Nematicidal activity against Heterodera zeae infective stage larvae assessed as nematode mortality at 2% under light conditions measured 5 to 60 min post dose by stereoscopic microscopy; assay type: functional, organism-based; how it was run: as §1
[25] = tested on: Heterodera zeae; experiment: Nematicidal activity against Heterodera zeae infective stage larvae assessed as nematode mortality at 2% under dark conditions measured 5 to 60 min post dose by stereoscopic microscopy; assay type: functional, organism-based; how it was run: as §1
[26] = tested on: Heterodera zeae; experiment: Nematicidal activity against Heterodera zeae infective stage larvae assessed as nematode mortality at 0.125% under light conditions measured 5 to 60 min post dose by stereoscopic microscopy; assay type: functional, organism-based; how it was run: as §1
[27] = tested on: Heterodera zeae; experiment: Nematicidal activity against Heterodera zeae infective stage larvae assessed as nematode mortality at 0.25% under light conditions measured 72 hr post dose by stereoscopic microscopy; assay type: functional; how it was run: as §2
[28] = tested on: Heterodera zeae; experiment: Nematicidal activity against Heterodera zeae infective stage larvae assessed as nematode mortality at 0.5% under dark conditions measured 24 hr post dose by stereoscopic microscopy; assay type: functional; how it was run: as §2
[29] = tested on: Heterodera zeae; experiment: Nematicidal activity against Heterodera zeae infective stage larvae assessed as nematode mortality at 0.5% under dark conditions measured 48 hr post dose by stereoscopic microscopy; assay type: functional; how it was run: as §2
[30] = tested on: Heterodera zeae; experiment: Nematicidal activity against Heterodera zeae infective stage larvae assessed as nematode mortality at 0.25% under light conditions measured 5 to 60 min post dose by stereoscopic microscopy; assay type: functional, organism-based; how it was run: as §1
[31] = tested on: Heterodera zeae; experiment: Nematicidal activity against Heterodera zeae infective stage larvae assessed as nematode mortality at 0.25% under dark conditions measured 72 hr post dose by stereoscopic microscopy; assay type: functional; how it was run: as §2
[32] = tested on: Heterodera zeae; experiment: Nematicidal activity against Heterodera zeae infective stage larvae assessed as nematode mortality at 0.125% under light conditions measured 24 hr post dose by stereoscopic microscopy; assay type: functional; how it was run: as §2
[33] = tested on: Heterodera zeae; experiment: Nematicidal activity against Heterodera zeae infective stage larvae assessed as nematode mortality at 5% under light conditions measured 5 to 60 min post dose by stereoscopic microscopy; assay type: functional, organism-based; how it was run: as §1
[34] = tested on: Heterodera zeae; experiment: Nematicidal activity against Heterodera zeae infective stage larvae assessed as nematode mortality at 5% under dark conditions measured 5 to 60 min post dose by stereoscopic microscopy; assay type: functional, organism-based; how it was run: as §1
[35] = tested on: Heterodera zeae; experiment: Nematicidal activity against Heterodera zeae infective stage larvae assessed as nematode mortality at 1% under light conditions measured 72 hr post dose by stereoscopic microscopy; assay type: functional; how it was run: as §2
[36] = tested on: Heterodera zeae; experiment: Nematicidal activity against Heterodera zeae infective stage larvae assessed as nematode mortality at 0.5% under dark conditions measured 72 hr post dose by stereoscopic microscopy; assay type: functional; how it was run: as §2

SMILES | Activity [1] | Activity [2] | mortality [3] | mortality [4] | mortality [6] | Activity [7] | mortality [8] | mortality [9] | Activity [11] | mortality [13] | mortality [14] | Activity [15] | mortality [16] | mortality [17] | mortality [18] | mortality [19] | mortality [20] | Activity [21] | mortality [22] | mortality [23] | other results
O=C(O)c1ccccc1 [BENZOIC ACID] | inactive | inactive | 0% | 10% | 0% | inactive | 0% | 0% | inactive | 70% | 0% | inactive | 0% | 0% | 10% | 0% | 0% | inactive | 0% | 0% | mortality [5]: 40%; mortality [10]: 80%; mortality [12]: 50%; Activity [24]: inactive; Activity [25]: inactive; Activity [26]: inactive; mortality [27]: 0%; mortality [28]: 0%; mortality [29]: 50%; Activity [30]: inactive; mortality [31]: 50%; mortality [32]: 0%; Activity [33]: inactive; Activity [34]: inactive; mortality [35]: 70%; mortality [36]: 80%
CCCCCCCC/C=C\CCCCCCCC(=O)OC [METHYL OLEATE] | inactive | inactive | 50% | 100% | 10% | inactive | 50% | 50% | inactive | 100% | 10% | inactive | 100% | 10% | 10% | 10% | 50% | inactive | 50% | 10% | mortality [12]: 100%; Activity [24]: inactive; Activity [25]: inactive; Activity [26]: inactive; mortality [27]: 100%; mortality [28]: 40%; mortality [29]: 100%; Activity [30]: inactive; mortality [31]: 10%; mortality [32]: 10%; Activity [33]: inactive; Activity [34]: inactive
CCCCCCCC/C=C\CCCCCCCC(=O)O [OLEIC ACID] | inactive | inactive | 50% | 100% | 10% | inactive | 50% | 50% | inactive | 100% | 10% | inactive | 100% | 10% | 10% | 10% | 50% | inactive | 50% | 10% | mortality [12]: 100%; Activity [24]: inactive; Activity [25]: inactive; Activity [26]: inactive; mortality [27]: 100%; mortality [28]: 40%; mortality [29]: 100%; Activity [30]: inactive; mortality [31]: 10%; mortality [32]: 10%; Activity [33]: inactive; Activity [34]: inactive
CCCCCCCCCCCCCCCCCC(=O)O [STEARIC ACID] | inactive | inactive | 70% | 70% | 40% | inactive | 50% | 100% | inactive | 100% | 70% | inactive | 70% | 40% | 70% | 40% | 100% | inactive | 50% | 50% | mortality [5]: 100%; Activity [24]: inactive; Activity [25]: inactive; Activity [26]: inactive; mortality [27]: 100%; mortality [28]: 50%; mortality [29]: 70%; Activity [30]: inactive; mortality [31]: 100%; mortality [32]: 50%; Activity [33]: inactive; Activity [34]: inactive; mortality [36]: 100%
COc1ccc(C(=O)O)cc1OC [VERATRIC ACID] | inactive | inactive | 50% | 80% | 30% | inactive | 50% | 50% | inactive | 60% | 50% | inactive | 100% | 10% | 40% | 10% | 80% | inactive | 60% | 20% | mortality [5]: 100%; mortality [10]: 90%; mortality [12]: 100%; Activity [24]: inactive; Activity [25]: inactive; Activity [26]: inactive; mortality [27]: 100%; mortality [28]: 50%; mortality [29]: 50%; Activity [30]: inactive; mortality [31]: 80%; mortality [32]: 10%; Activity [33]: inactive; Activity [34]: inactive; mortality [36]: 80%

Reference: ChEMBL document CHEMBL3046615, “Isolation of nematicidal compounds from Tagetes patula L. yellow flowers: structure-activity relationship studies against cyst nematode Heterodera zeae infective stage larvae” (2011)
